The text below walks through data of ChEMBL document CHEMBL4028911, “Discovery of a Small-Molecule Bromodomain-Containing Protein 4 (BRD4) Inhibitor That Induces AMP-Activated Protein Kinase-Modulated Autophagy-Associated Cell Death in Breast Cancer” (J Med Chem, 2017).

Active and inactive are the calls of the source. The rule behind the calls is not given here.

By TGI is commonly meant the reduction of tumour growth relative to the control group. As usually defined, the IC50 is the concentration that inhibits the measured activity by half.

Series [1] has as its system MCF7. In words: Induction of autophagy in human MCF7 cells assessed as downregulation of p62/SQSTM1 expression at 1.5 uM in presence of ATG5 siRNA by Western blot analysis. It counts as functional, cell-based. For orientation: A western blot detects proteins with antibodies after separation by electrophoresis.
For series [2], the system named is MCF7. In words: Antitumor activity against human MCF7 cells xenografted in nude BALB/c mouse assessed as tumor growth inhibition at 25 to 100 mg/kg, ig administered once a day for 24 days measured every 3 days relative to control. It counts as functional. In a few lines:
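Female BALB/c nude mice, 6-8 weeks, 20-22 g, injected subcutaneously with 5×10^6 MCF-7 or MDA-MB-231 cells. At 100 mm³ tumor volume (V = L×W²/2), split into four groups: 25, 50 or 100 mg/kg intragastric once daily for 24 or 27 days, or vehicle. Tumor volume and body weight measured every 3 days; tumors excised and weighed at end. MCF-7 n=7, MDA-MB-231 n=6 per group.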

Series [3] deals with Bromodomain-containing protein 2 (Homo sapiens, UniProt P25440). As to the kind of experiment: Inhibition of recombinant human N-terminal GST-tagged BRD2 bromodomain-2 (339 to 459 residues) expressed in Escherichia coli expression system after 120 mins by TR-FRET assay. An outline of the steps:
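TR-FRET bromodomain binding. Recombinant BRD domain, BET ligand and test agent in 20 μl assay buffer with 1% DMSO final. Incubated 120 min at room temperature. Blank lacks BET ligand.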

The target in series [4] is T1, Bromodomain-containing protein 4 (Homo sapiens, UniProt O60885). In words: Inhibition of BRD4 in human MDA-MB-231 cells assessed as downregulation of AKT phosphorylation at thr308 at 3 uM measured up to 36 hrs by Western blot analysis. It counts as cell-based. In a few lines: (§1)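 MCF-7 (1.5 μM) or MDA-MB-231 (3 μM) cells treated for indicated times. Adherent and floating cells lysed in RIPA with 1 mM PMSF. Equal protein run on 10-15% SDS-PAGE, blotted to PVDF, blocked in milk or BSA, HRP/ECL detection. β-actin loading control.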

The test system of series [5] is MDA-MB-231. In words: Induction of autophagy in human MDA-MB-231 cells assessed as increase in LC3-2 expression at 3 uM by Western blot analysis. It counts as functional, cell-based. As to conditions: TDE = time-dependent effect. An outline of the steps: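 MDA-MB-231 cells (DMEM, 10% FBS, 37 °C, 5% CO2) exposed to 3 μM for indicated times. Adherent and floating cells collected, lysed in RIPA with 1 mM PMSF at 4 °C for 1 h. Protein quantified by DC assay, resolved on 10-15% SDS-PAGE, blotted to PVDF, ECL detection.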

The test system of series [6] is Mus musculus. In words: Toxicity in BALB/c mouse xenografted with human MCF7 cells assessed as effect on body weight at 25 to 100 mg/kg, ig administered once a day for 24 days measured every 3 days. The series is classed as organism-based. To be noted: in vivo, po. An outline of the steps: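 Female BALB/c nude mice (6-8 weeks, 20-22 g) with subcutaneous MCF-7 or MDA-MB-231 xenografts (5×10^6 cells). At 100 mm3, given 25, 50 or 100 mg/kg intragastrically once daily, or vehicle, for 24 or 27 days. Body weight recorded every 3 days. MCF-7 n=7, MDA-MB-231 n=6 per group.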

Series [7] has as its target T1, Bromodomain-containing protein 4. As to the kind of experiment: Inhibition of BRD4 in human MCF7 cells assessed as reduction in ATG13 protein expression at 1.5 uM up to 36 hrs by Western blot analysis. The series is classed as cell-based. In a few lines: as §1
The target is the same in series [8]. In words: Inhibition of recombinant human BRD4 bromodomain-2 (342 to 460 residues) expressed in Escherichia coli expression system after 120 mins by TR-FRET assay. A general note: Time-resolved FRET reads energy transfer from a long-lived donor to a nearby acceptor.
For series [9], the system named is MDA-MB-231. In words: Induction of autophagy in human MDA-MB-231 cells assessed as downregulation of p62/SQSTM1 expression at 3 uM measured up to 36 hrs by Western blot analysis. It counts as functional, cell-based. In a few lines:
(§2)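 MCF-7 (1.5 µM) or MDA-MB-231 (3 µM) cells treated for indicated times. Adherent and floating cells lysed in RIPA with 1 mM PMSF, 4°C for 1 h. Equal protein run on 10-15% SDS-PAGE, transferred to PVDF, blocked with milk or BSA, probed with primary then HRP secondary antibodies, ECL detection; β-actin as loading control.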

The test system of series [10] is MCF7. As to the kind of experiment: Effect on mTOR expression in human MCF7 cells at 1.5 uM measured up to 36 hrs by Western blot analysis. The series is classed as ADME, cell-based. As to conditions: mcf7, 36 h. An outline of the steps:
as §2

For the next series, the system named is MCF-7. As to the kind of experiment: Downregulation of HMGB1 expression in human MCF-7 cells at 1.5 uM measured up to 24 hrs by Western blot analysis.
Series [11] deals with T1, Bromodomain-containing protein 4. As to the kind of experiment: Inhibition of BRD4 in human MDA-MB-231 cells assessed as downregulation of AKT phosphorylation at ser473 at 3 uM measured up to 36 hrs by Western blot analysis. It counts as cell-based. In a few lines:
as §1

The subject of series [12] is Mus musculus. In words: In vivo inhibition of BRD4 expression in BALB/c mouse xenografted with human MDA-MB-231 cells at 100 mg/kg, ig administered once a day for 27 days by Western blot analysis. The series is classed as functional, organism-based. In a few lines: (§3)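 Tumor tissues excised from MCF-7 or MDA-MB-231 xenograft mice were lysed and analysed by western blot for BRD4, c-Myc, LC3 and cleaved caspase-3.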
On the technique in general: In xenograft studies the graft and the host belong to different species.

Series [13] deals with MCF7. As to the kind of experiment: Inhibition of BRD4 protein expression in human MCF7 cells at 1.5 uM measured up to 36 hrs by Western blot analysis. It counts as functional, cell-based. An outline of the steps: as §1
Series [14] deals with MDA-MB-231. As to the kind of experiment: Induction of autophagy in GFP-LC3 fused human MDA-MB-231 cells assessed as increase in LC3 puncta at 3 uM by fluorescence microscopy. The series is classed as functional, cell-based. An outline of the steps:
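MCF-7 or MDA-MB-231 cells transfected with eGFP-LC3 plasmid, then treated with 1.5 or 3 µM respectively for 24 h. LC3 puncta viewed by fluorescence microscopy.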

Series [15] concerns the target T1, Bromodomain-containing protein 4. In words: Inhibition of recombinant human BRD4 bromodomain-1 (49 to 170 residues) expressed in Escherichia coli expression system after 120 mins by TR-FRET assay.
Series [16] relates to MDA-MB-231. In words: Induction of autophagy in human MDA-MB-231 cells assessed as cytoplasmic vacuolization at 3 uM by electron microscopy. The series is classed as functional, cell-based. An outline of the steps: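 MCF-7 (1.5 µM) or MDA-MB-231 (3 µM) cells treated for indicated times. Cytoplasmic vacuoles examined by transmission electron microscopy.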
The target in series [17] is T1, Bromodomain-containing protein 4. As to the kind of experiment: Inhibition of BRD4 in human MDA-MB-231 cells assessed as reduction in ULK1 protein expression at 3 uM up to 36 hrs by Western blot analysis. The series is classed as cell-based. In a few lines:
as §1

For a further series, the species on record is Homo sapiens. In words: Increase in p53 interaction with AMPK in human MCF7 cells at 1.5 uM by co-immunoprecipitation assay. The series is classed as cell-based. In a few lines: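 Cells left untreated or treated, then lysed in RIPA (40 mM Tris-HCl pH 7.5, 150 mM NaCl, 0.5% NP-40, protease inhibitors, 5% glycerol, 10 mM NaF). Lysates incubated overnight at 4°C with BRD4 or p53 antibodies plus protein A/G beads, washed 3 times, resolved on 10% SDS-PAGE. Blots probed for p53 and AMPKα; inputs checked for BRD4, p53 and AMPKα.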

In series [18] the test system is Mus musculus. In words: In vivo inhibition of BRD4 expression in BALB/c mouse xenografted with human MCF7 cells at 100 mg/kg, ig administered once a day for 24 days by Western blot analysis. The series is classed as functional, organism-based. An outline of the steps: as §3

Chain of Bromodomain-containing protein 2 (P25440 whole entry, the tested form may be a part): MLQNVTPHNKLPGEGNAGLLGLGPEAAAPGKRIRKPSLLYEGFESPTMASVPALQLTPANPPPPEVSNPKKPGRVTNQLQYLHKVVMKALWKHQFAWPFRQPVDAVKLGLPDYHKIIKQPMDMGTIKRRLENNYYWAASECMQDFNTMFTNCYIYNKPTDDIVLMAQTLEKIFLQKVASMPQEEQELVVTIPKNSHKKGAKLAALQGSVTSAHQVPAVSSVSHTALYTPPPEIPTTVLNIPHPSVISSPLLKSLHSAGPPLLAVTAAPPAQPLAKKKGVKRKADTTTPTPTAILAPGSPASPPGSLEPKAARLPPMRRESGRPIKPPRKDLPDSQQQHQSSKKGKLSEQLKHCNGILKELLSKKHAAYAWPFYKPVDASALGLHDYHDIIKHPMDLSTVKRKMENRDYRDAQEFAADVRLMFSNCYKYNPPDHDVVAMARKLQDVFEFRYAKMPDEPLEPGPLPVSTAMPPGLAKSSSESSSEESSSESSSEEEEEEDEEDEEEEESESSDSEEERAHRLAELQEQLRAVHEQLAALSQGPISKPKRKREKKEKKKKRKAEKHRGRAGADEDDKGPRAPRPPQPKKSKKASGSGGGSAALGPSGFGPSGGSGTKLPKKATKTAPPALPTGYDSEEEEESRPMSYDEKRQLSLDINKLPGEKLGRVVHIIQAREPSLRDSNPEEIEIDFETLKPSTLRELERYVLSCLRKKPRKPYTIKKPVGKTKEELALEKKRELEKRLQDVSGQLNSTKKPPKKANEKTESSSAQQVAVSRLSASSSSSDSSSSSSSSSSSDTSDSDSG

As to `Cc1cc(-c2nc3sc4c(c3c(=O)[nH]2)CCN(C)C4)cc(C)c1O`, the outcome with MCF7 [1] was inactive. The TGI in the series on MCF7 [2] turned out to be 80%. Further, the half-maximal inhibitory concentration (IC50) is above 100 µM in series [3], 0.93 µM in [8] and 0.47 µM in [15]. In addition, the inhibition result (in series [4]; in [7]; in series [11]; in the series with MCF7 [13]; in series [17]) was “Active” in each case. For the same compound, the results for the Activity result with MDA-MB-231 [5], in the series with Mus musculus [6] and in the series on MCF7 [10] were “Tde”, “Non-Toxic” and “Non-Toxic”, respectively. Further, the outcome with MDA-MB-231 [9], in the series with MCF-7, with Mus musculus [12], with MDA-MB-231 [14], in the series on MDA-MB-231 [16] and in the series listed under Homo sapiens was Active. Besides, the result with Mus musculus [18] was Active.
